{"data": "Experimental data gathered from unrelated publications", "target": "Phosphatidylinositol 4,5-bisphosphate 3-kinase catalytic subunit gamma isoform (PIK3CG, Homo sapiens, UniProt P48736)", "note": "Each line is one published result; the experiments were not run side by side."}
{"SMILES": "N#CC1(c2ccccn2)CCN(Cc2cc(C(=O)O)c(=O)n3ccccc23)CC1", "observed": "cell-free assay", "technique": "competition with immobilised ligand", "tested at": "1 µM", "endpoint": "remaining binding", "value": "91%"}
{"SMILES": "Cc1nn(C)cc1-c1nc2c(N3CCN(Cc4ccc(Cl)cc4)CC3)c(Cl)cnc2[nH]1", "observed": "binding", "technique": "competition with immobilised ligand", "tested at": "1 µM", "endpoint": "remaining binding", "value": "100%"}
{"SMILES": "Nc1ncc(-c2nc(N3CCOCC3)nc(N3CCOCC3)n2)c(C(F)F)n1", "observed": "binding", "technique": "competition with immobilised ligand", "tested at": "10 µM", "endpoint": "remaining binding", "value": "0%"}
{"SMILES": "Cn1cncc1[C@](O)(COc1ccc(C#N)cc1-c1ccc(OC(F)(F)F)cc1)c1ccc(C#N)cc1", "observed": "cell-free assay", "technique": "competition with immobilised ligand", "tested at": "1 µM", "endpoint": "remaining binding", "value": "100%"}
{"SMILES": "COc1ncccc1-c1cnn2ccc(N3CCN(C(=O)OC(C)C)CC3)nc12", "observed": "binding", "technique": "competition with immobilised ligand", "tested at": "1 µM", "endpoint": "remaining binding", "value": "100%"}
{"SMILES": "Cn1cc(-c2cccc(N3CCc4c(sc5c4CC(C)(C)C5)C3=O)c2CO)cc(Nc2ccncn2)c1=O", "observed": "enzyme activity", "mode": "inhibitor", "tested at": "1 µM", "endpoint": "inhibition", "value": "-1%"}
{"SMILES": "C#Cc1n[nH]c2c(-c3cn([C@@H](C)c4ccccc4)c(=O)[nH]c3=O)cc(F)cc12", "observed": "enzyme activity", "mode": "inhibitor", "tested at": "0.1 µM", "endpoint": "inhibition", "value": "7.4%"}
{"SMILES": "Cn1cc(-c2cc(F)cc(N3CCn4c(cc5c4CCCC5)C3=O)c2CO)cc(Nc2ccc(N3CCN(C4COC4)CC3)cn2)c1=O", "observed": "enzyme activity", "mode": "inhibitor", "tested at": "0.1 µM", "endpoint": "inhibition", "value": "5%"}
{"SMILES": "C#Cc1n[nH]c2c(-c3cn([C@@H](C)c4ccccn4)c(=O)[nH]c3=O)cc(F)cc12", "observed": "enzyme activity", "mode": "inhibitor", "tested at": "0.1 µM", "endpoint": "inhibition", "value": "1.9%"}
